According to ChEMBL document CHEMBL1629689, “Cross-resistance to nitro drugs and implications for treatment of human African trypanosomiasis” (Antimicrob Agents Chemother, 2010):
Converted amounts (≈) assume the structure as drawn. The source made the active and inactive calls. The rule behind the calls is not given here.

Legend:
Trypanosoma brucei [1] = test: Antimicrobial activity against Trypanosoma brucei; assay type: functional, organism-based
How it was run: (§1)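 T. brucei bloodstream-form single-marker S427 (wild type) and cloned nifurtimox-resistant lines, cultured at 37°C in HMI9-T with 2.5 µg/ml G418. Growth inhibition measured, data corrected for background cell density and expressed as % of untreated cells. EC50 from a two-parameter fit with slope factor. At least three independent experiments; weighted means ± weighted SD.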

Trypanosoma brucei [2] = test: Antimicrobial activity against Trypanosoma brucei NfxR1; assay type: functional, organism-based; how it was run: as §1
Trypanosoma brucei [3] = test: Selectivity ratio of EC50 for Trypanosoma brucei NfxR1 to EC50 for Trypanosoma brucei; assay type: functional
How it was run: (§2)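 Resistance factor taken as EC50 for resistant cells divided by EC50 for wild-type S427 bloodstream T. brucei, both from the same in vitro growth-inhibition assay. EC50 values come from at least three independent experiments.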

Trypanosoma brucei [4] = test: Selectivity ratio of EC50 for Trypanosoma brucei NfxR2 to EC50 for Trypanosoma brucei; assay type: functional; how it was run: as §2
Trypanosoma brucei [5] = test: Antimicrobial activity against Trypanosoma brucei NfxR2; assay type: functional, organism-based; how it was run: as §1
[6] = Fraction unbound in plasma of NMRI mouse at 200 mg/kg, po; assay type: ADME, organism-based; parameters: dose 200 mg/kg, route oral
Trypanosoma brucei [7] = test: Antimicrobial activity against wild type Trypanosoma brucei infected NMRI assessed as cure rate at 50 mg/kg, QD for 3 days measured on day 6 by neubuaer hemocytometry
Blood [8] = test: Metabolic stability in blood of NMRI mouse assessed as accumulation of sulfoxide metabolite at 200 mg/kg, po measured after 2 hrs; assay type: ADME, organism-based; parameters: dose 200 mg/kg, route oral; details: in vivo
How it was run: (§3)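 Single oral dose of 200 mg/kg to NMRI mice, vehicle 10% DMSO in peanut oil. Tail-vein blood (10 µl) taken into water at 0.25, 0.5, 1, 2, 4, 6 and 8 h. Samples extracted by acetonitrile protein precipitation with internal standard. Parent and sulfoxide and sulfone metabolites measured by UPLC-MS/MS (positive ESI, MRM). Triplicate measurements.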

Trypanosoma brucei [9] = test: Antimicrobial activity against Trypanosoma brucei wild type
Trypanosoma brucei [10] = test: Antimicrobial activity against wild type Trypanosoma brucei infected in dosed NMRI administered QD for 3 days measured on day 6 by neubuaer hemocytometry
Trypanosoma brucei [11] = test: Antimicrobial activity against Trypanosoma brucei NfxR1 infected in dosed NMRI administered QD for 3 days measured on day 6 by neubuaer hemocytometry
Trypanosoma brucei [12] = test: Antimicrobial activity against Trypanosoma brucei NfxR1 infected in mouse assessed as decrease in parasitemia level at 200 mg/kg, QD for 3 days measured on day 60 by neubuaer hemocytometry
[13] = Cmax in NMRI mouse at 200 mg/kg, po after 15 mins; assay type: ADME, organism-based; parameters: dose 200 mg/kg, route oral; details: in vivo; how it was run: as §3
Blood [14] = test: Metabolic stability in blood of NMRI mouse assessed as accumulation of sulfone metabolite at 200 mg/kg, po measured after 8 hrs; details: in vivo
Trypanosoma brucei [15] = test: Antimicrobial activity against Trypanosoma brucei wild type; remark: listed apart in the source
Trypanosoma brucei [16] = test: animal or person; details: in Mus musculus, ip, 96 h
[17] = tested on: Trypanosoma brucei gambiense; test: Antimicrobial activity against Trypanosoma brucei gambiense
Trypanosoma brucei [18] = details: NfxR1, 100 mg/kg

Row | Compound | EC50 (Trypanosoma brucei [1]) [µM] | EC50 (Trypanosoma brucei [2]) [µM] | EC50 (Trypanosoma brucei [5]) [µM] | Ratio EC50 (Trypanosoma brucei [3]) | Ratio EC50 (Trypanosoma brucei [4]) | also measured
1 | CSc1ccc(OCc2ncc([N+](=O)[O-])n2C)cc1 [FEXINIDAZOLE] | – | – | – | – | – | fraction unbound [6]: 0.147; Activity (Trypanosoma brucei [7]): 100%; Stability (Blood [8]): 40000 ng/mL; MIC (Trypanosoma brucei [9]): 17.7 µM (≈ 4.94 µg/mL); ED50 (Trypanosoma brucei [10]): 21 mg/kg; ED50 (Trypanosoma brucei [11]): 171 mg/kg; inhibition (Trypanosoma brucei [12]): inactive; Cmax [13]: 961 ng/mL
2 | NCCCC(N)(C(=O)O)C(F)F (configuration not stated) [EFLORNITHINE] | 16.4 | 11.9 | 11.5 | 1 | 1 | –
3 | Cn1c([N+](=O)[O-])cnc1COc1ccc([S+](C)[O-])cc1 (configuration not stated) [FEXINIDAZOLE SULFOXIDE] | 1.4 | 18.4 | 21 | 13 | 15 | –
4 | Cn1c([N+](=O)[O-])cnc1COc1ccc(S(C)(=O)=O)cc1 [FEXINIDAZOLE SULFONE] | 0.62 | 9.6 | 9.5 | 15 | 15 | Stability (Blood [14]): 55000 ng/mL
5 | NC(=O)c1cc(N2CC2)c([N+](=O)[O-])cc1[N+](=O)[O-] [TRETAZICAR] | 0.54 | 8 | 10.2 | 15 | 19 | –
6 | CC1CS(=O)(=O)CCN1/N=C/c1ccc([N+](=O)[O-])o1 (configuration not stated) [NIFURTIMOX] | – | – | – | – | – | MIC (Trypanosoma brucei [15]): 15.2 µM (≈ 4.37 µg/mL); ED50 (Trypanosoma brucei [16]): 36.7 mg/kg; ED99 (Trypanosoma brucei [16]): 128 mg/kg; EC50 [17]: 0.26 µM; inhibition (Trypanosoma brucei [18]): inactive
7 | N=C(N)c1ccc(OCCCCCOc2ccc(C(=N)N)cc2)cc1 [PENTAMIDINE] | 0.00095 | 0.0026 | 0.0017 | 3 | 2 | –
8 | O=C(Cn1ccnc1[N+](=O)[O-])NCc1ccccc1 [BENZNIDAZOLE] | 30 | 154 | 155 | 5 | 5 | –

More lines, main results first:

Row | EC50 (Trypanosoma brucei [1]) [µM] | EC50 (Trypanosoma brucei [2]) [µM] | EC50 (Trypanosoma brucei [5]) [µM] | Compound | Ratio EC50 (Trypanosoma brucei [3]) | Ratio EC50 (Trypanosoma brucei [4]) | also measured
9 | 0.31 | 3.7 | 3.7 | NC(=O)N/N=C/c1ccc([N+](=O)[O-])o1 [NITROFURAZONE] | 12 | 12 | –
10 | > 500 | > 500 | > 500 | Cc1ncc([N+](=O)[O-])n1CCO [METRONIDAZOLE] | – | – | –
11 | 37.8 | 30.5 | 30.8 | O=[N+]([O-])c1cn2c(n1)OC[C@@H](OCc1ccc(OC(F)(F)F)cc1)C2 [PRETOMANID] | 1 | 1 | –
